Test results published in ChEMBL document CHEMBL1138319, “Synthesis and pharmacological evaluation of fluorescent and photoactivatable analogues of antiplasmodial naphthylisoquinolines” (J Med Chem, 2007).
Calls of active or inactive are those of the source. The rule behind the calls is not given here.

Tests used:
L6 = assay: Cytotoxicity against rat L6 cells; format: cell-based
Method in brief: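 L-6 rat skeletal myoblast cell line; cytotoxicity values reported in µM.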

Plasmodium falciparum = assay: Antiplasmodial activity against Plasmodium falciparum in human red blood cells after 4 hrs; format: functional, organism-based
[1] = molecular target: T1, Falcipain 2 (Plasmodium falciparum) (UniProt Q9N6S8); assay: Inhibition of Plasmodium falciparum recombinant cysteine protease falcipain-2
T1 sequence (whole entry): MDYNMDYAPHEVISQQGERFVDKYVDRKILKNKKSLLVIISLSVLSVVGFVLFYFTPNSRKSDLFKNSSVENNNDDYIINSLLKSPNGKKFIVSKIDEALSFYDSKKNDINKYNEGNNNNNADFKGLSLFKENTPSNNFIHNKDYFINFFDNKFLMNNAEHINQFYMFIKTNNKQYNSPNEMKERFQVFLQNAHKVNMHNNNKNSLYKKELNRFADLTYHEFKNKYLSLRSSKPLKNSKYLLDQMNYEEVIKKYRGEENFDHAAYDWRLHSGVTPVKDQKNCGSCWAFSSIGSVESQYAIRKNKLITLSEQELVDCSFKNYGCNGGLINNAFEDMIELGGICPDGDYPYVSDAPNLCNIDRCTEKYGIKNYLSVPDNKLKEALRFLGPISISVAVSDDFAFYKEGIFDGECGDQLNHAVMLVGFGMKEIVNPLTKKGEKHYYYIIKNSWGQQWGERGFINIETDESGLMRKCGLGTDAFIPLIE

Compound | IC50 (L6) [nM] | IC50 (Plasmodium falciparum) [nM] | Activity [1]
COc1cccc2c(-c3cc(CNCCCCCCNS(=O)(=O)c4cccc5c(N(C)C)cccc45)c4c(c3O)[C@@H](C)N[C@H](C)C4)c(C)cc(OC)c12 | 16500 | 602 | –
COC(=O)/C=C/c1cc(-c2c(C)cc(OC)c3c(OC)cccc23)c(OCc2ccccc2)c2c1C[C@@H](C)N(Cc1ccccc1)[C@@H]2C | > 140000 | 190 | –
COc1cccc2c(-c3cc(CNCCCCCCNS(=O)(=O)c4cccc5c(N(C)C)cccc45)c4c(c3OCc3ccccc3)[C@@H](C)N(Cc3ccccc3)[C@H](C)C4)c(C)cc(OC)c12 | 2500 | 45 | –
COc1cccc2c(-c3cc(CCCO)c4c(c3O)[C@@H](C)N[C@H](C)C4)c(C)cc(OC)c12 | 99000 | 2420 | –
COc1cc([C@@H]2c3cc4c(cc3[C@H](O)[C@H]3COC(=O)[C@H]23)OCO4)cc(OC)c1OC [PODOFILOX] | 7 | – | –
COc1cccc2c(-c3ccc4c(c3O)[C@@H](C)N[C@H](C)C4)c(C)cc(OC)c12 [DIONCOPHYLLINE A] | 29100 | 381 | inactive
COc1cccc2c(-c3cc(CCCOC(=O)N([C@@H](Cc4ccc(OCc5ccc(C(=O)c6ccccc6)cc5)cc4)C(=O)O)S(=O)(=O)c4cccc5c(N(C)C)cccc45)c4c(c3O)[C@@H](C)N[C@H](C)C4)c(C)cc(OC)c12 | 69500 | 960 | –
